SMILES strings stand for the structures. Activity calls are given as the source filed them.

A word on the IC50: it is the concentration that gives 50% inhibition. The term EC50 denotes the concentration that produces a half-maximal response. What is called inhibition is the percentage by which the read-out fell short of the control. A word on the Ki: it is the equilibrium dissociation constant of an inhibitor or competing ligand from its target. The Emax is the size of the effect at its maximum, as opposed to the concentration needed. In general, half-life refers to the time in which the quantity being followed falls by half. Higher therefore signals slow decline.

One data set concerns CHO. In words: Effect on cAMP level in wild-type CHO cells at 0.001 to 1 uM by alphascreen assay. It is filed as functional, cell-based. The following applies: Cricetulus griseus. In short, it runs like this: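 Compounds at 1 nM to 1 µM final concentrations. cAMP quantified with AlphaScreen kit. Four independent experiments, each in triplicate.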
A general note: cAMP levels reflect the balance of adenylyl cyclase and phosphodiesterase activity.

The target of data set [1] is T1, Adenosine receptor A2b (Homo sapiens, UniProt P29275).
T1 sequence (P29275 whole entry): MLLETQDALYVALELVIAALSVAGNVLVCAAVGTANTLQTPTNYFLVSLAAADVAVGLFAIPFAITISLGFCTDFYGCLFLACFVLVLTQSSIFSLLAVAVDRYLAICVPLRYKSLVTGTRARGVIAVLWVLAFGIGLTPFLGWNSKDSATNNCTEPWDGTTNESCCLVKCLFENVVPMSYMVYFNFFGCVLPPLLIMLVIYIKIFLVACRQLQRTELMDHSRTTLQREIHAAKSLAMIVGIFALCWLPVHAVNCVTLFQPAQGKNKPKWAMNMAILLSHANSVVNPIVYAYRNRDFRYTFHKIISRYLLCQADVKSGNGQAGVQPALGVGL
The data set can be described thus: Antagonist activity at human A2BR expressed in CHO cells assessed as inhibition of NECA-stimulated cAMP production by alphascreen assay. It is filed as functional, cell-based. In short, it runs like this:
(§1)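 Compounds added at 1 nM to 1 µM final, with percent inhibition read at 1 µM. AlphaScreen cAMP read-out. IC50 by sigmoid non-linear regression. Four independent experiments in triplicate.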

In data set [2] the target is T2, Adenosine receptor A1 (Homo sapiens, UniProt P30542).
T2 sequence (P30542 whole entry): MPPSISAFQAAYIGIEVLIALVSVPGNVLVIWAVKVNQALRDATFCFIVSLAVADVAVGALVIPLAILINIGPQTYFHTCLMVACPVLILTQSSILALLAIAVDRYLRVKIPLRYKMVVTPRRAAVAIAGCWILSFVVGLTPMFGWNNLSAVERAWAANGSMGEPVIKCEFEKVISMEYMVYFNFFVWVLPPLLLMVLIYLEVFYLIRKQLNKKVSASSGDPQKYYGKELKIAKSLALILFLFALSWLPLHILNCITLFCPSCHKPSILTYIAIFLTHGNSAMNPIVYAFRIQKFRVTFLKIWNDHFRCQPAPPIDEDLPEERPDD
In words: Inverse agonist activity at human A1AR expressed in CHO cells assessed as increase in forskolin-stimulated cAMP production by alphascreen assay. It is filed as functional, cell-based. A digest of the protocol:
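Compounds at 1 nM to 1 µM. cAMP rise measured by AlphaScreen. EC50 from sigmoid fit. Four independent experiments in triplicate.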

Data set [3] has as its target T3, Adenosine receptor A3 (Homo sapiens) (UniProt P0DMS8).
T3 sequence (whole entry): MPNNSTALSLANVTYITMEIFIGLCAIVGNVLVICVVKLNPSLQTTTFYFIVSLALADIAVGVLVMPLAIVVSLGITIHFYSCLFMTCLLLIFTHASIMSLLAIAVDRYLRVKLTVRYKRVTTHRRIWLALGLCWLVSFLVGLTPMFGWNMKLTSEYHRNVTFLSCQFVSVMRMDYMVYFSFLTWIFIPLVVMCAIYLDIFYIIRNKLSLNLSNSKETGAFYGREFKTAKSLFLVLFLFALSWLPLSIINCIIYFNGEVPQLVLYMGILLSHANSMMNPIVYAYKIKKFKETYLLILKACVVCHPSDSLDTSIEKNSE
The data set can be described thus: Displacement of [125I]ABMECA from human A3R expressed in CHO cell membranes at 1 uM measured after 120 mins by scintillation counting method relative to control. In short, it runs like this: (§2)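 Nonspecific binding with 1 µM AB-MECA. GF/B filtration and counting. Ki via Cheng–Prusoff. Percent inhibition at 1 µM. Four experiments in triplicate.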

In data set [4] the test system is Mus musculus. The data set can be described thus: Antinociceptive activity in CD-1 albino mouse model of oxaliplatin-induced neuropathic pain assessed as increase in licking latency at 0.3 mg/kg, po treated on day 15 post oxaliplatin treatment and measured at 15 to 60 mins post dose in presence of nonspecific nAChR antagonist mecamylamine by cold plate test. It is filed as functional, organism-based. In short, it runs like this:
(§3)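 Oxaliplatin neuropathy in male CD-1 mice (2.4 mg/kg i.p., 10 injections, days 1-14). Day 15: mecamylamine 2 mg/kg i.p. or methyllycaconitine 6 mg/kg i.p. given 15 min before the oral dose. Cold plate (4 °C) licking/lifting latency with 60 s cut-off, measured over time after dosing. 10 mice/group, two sets.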

Data set [5] concerns the target T2, Adenosine receptor A1. The data set can be described thus: Displacement of [3H]DPCPX from human A1AR expressed in CHO cell membranes measured after 90 mins by scintillation counting method. A digest of the protocol: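 Nonspecific binding with 1 µM DPCPX. GF/B filtration and scintillation counting. Ki by Cheng–Prusoff. Inhibition % at 1 µM. Four experiments in triplicate.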

The target in data set [6] is T4, Adenosine receptor A2b (Homo sapiens) (UniProt P29275).
T4 sequence (whole entry): T1 sequence (P29275 whole entry)
The data set can be described thus: Agonist activity at human A2B expressed in CHO cells assessed as stimulation of cAMP production at 1 uM by alphascreen assay relative to NECA. It is filed as functional, cell-based. In short, it runs like this:
(§4)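 Compounds tested alone at final 1 nM to 1 µM. cAMP measured by AlphaScreen. Efficacy taken at 1 µM relative to NECA 1 µM (=100%). Four independent experiments in triplicate.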

In data set [7] the target is T1, Adenosine receptor A2b. In words: Agonist activity at human A2B expressed in CHO cells assessed as stimulation of cAMP production by alphascreen assay. It is filed as functional, cell-based. In short, it runs like this: as §4
For data set [8], the system named is Mus musculus. The data set can be described thus: Antinociceptive activity in CD-1 albino mouse model of oxaliplatin-induced neuropathic pain assessed as increase in licking latency at 0.3 mg/kg, po treated on day 15 post oxaliplatin treatment and measured at 15 to 60 mins post dose in presence of alpha7 nAChR antagonist methyllycaconitine by cold plate test. It is filed as functional, organism-based. In short, it runs like this:
as §3

The subject of data set [9] is Mus musculus. In words: Antinociceptive activity in CD-1 albino mouse model of oxaliplatin-induced neuropathic pain assessed as increase in licking latency at 0.01 to 0.3 mg/kg, po treated on day 15 post oxaliplatin treatment and measured at 15 to 45 mins post dose by cold plate test. It is filed as functional, organism-based. In short, it runs like this:
(§5)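 Male CD-1 mice (22–25 g) given oxaliplatin 2.4 mg/kg i.p. in 5% glucose on days 1-2, 5-9 and 12-14. On day 15, single oral dose (test compounds in 1% CMC). Cold plate at 4 °C, latency to paw licking or lifting, 60 s cut-off, read 15–60 min post dose. 10 mice/group in two sets. ANOVA with Bonferroni.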

Data set [10] has as its target T5, Adenosine receptor A2a (Homo sapiens, UniProt P29274). The data set can be described thus: Antagonist activity at human A2AR expressed in CHO cells assessed as inhibition of CGS21680-stimulated cAMP production by alphascreen assay. It is filed as functional, cell-based.
Data set [11] has as its target T6, Adenosine receptor A1 (Homo sapiens) (UniProt P30542).
T6 sequence (whole entry): T2 sequence (P30542 whole entry)
In words: Inverse agonist activity at human A1AR expressed in CHO cells assessed as increase in forskolin-stimulated cAMP production by alphascreen assay relative to DPCPX. It is filed as functional, cell-based. In short, it runs like this:
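Compounds at 1 nM to 1 µM. cAMP rise measured by AlphaScreen. EC50 from sigmoid fit. […] Four independent experiments in triplicate.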

In data set [12] the target is T5, Adenosine receptor A2a. The data set can be described thus: Displacement of [3H]ZM241385 from human A2AR expressed in CHO cell membranes measured after 60 mins by scintillation counting method. A digest of the protocol: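 Nonspecific binding defined with 1 µM ZM241385. Filtered on GF/B, scintillation counted. Ki by Cheng–Prusoff. Percent inhibition at 1 µM. Four experiments in triplicate.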
(In general: Loss of bound radioactivity is the signal in a displacement assay; it reports binding, not function.)

In data set [13] the test system is Mus musculus. In words: Antinociceptive activity in CD-1 albino mouse model of oxaliplatin-induced neuropathic pain assessed as increase in licking latency at 0.3 mg/kg, po treated on day 15 post oxaliplatin treatment and measured at 15 to 60 mins post dose by cold plate test. It is filed as functional, organism-based. In short, it runs like this: as §5
For data set [14], the system named is Mus musculus. In words: Antinociceptive activity in CD-1 albino mouse model of oxaliplatin-induced neuropathic pain assessed as increase in licking latency at 1 mg/kg, po treated on day 15 post oxaliplatin treatment and measured at 15 to 60 mins post dose by cold plate test. It is filed as functional, organism-based. A digest of the protocol: as §5
The next data set deals with T7, Adenosine receptor A3 (Homo sapiens, UniProt P0DMS8).
T7 sequence (P0DMS8 whole entry): T3 sequence (whole entry)
The data set can be described thus: Displacement of [125I]ABMECA from human A3R expressed in CHO cell membranes measured after 120 mins by scintillation counting method. A digest of the protocol:
as §2

Data set [15] is described as follows: Half life in human plasma at 1 uM by LC-MS/MS analysis. It is filed as ADME, cell-free. In short, it runs like this:
(§6)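 Analyte spiked at 1 µM into human plasma or heparinized Sprague-Dawley male rat plasma (or PBS). Incubated at 37°C for 0, 30, 60, 120 min in triplicate. Internal standard added, centrifuged, dried, reconstituted. Quantified by LC-MS/MS (ESI negative, MRM) against a 0–1 µM calibration. Half-life from concentration-time profile.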

Data set [16] deals with T4, Adenosine receptor A2b (Homo sapiens). The data set can be described thus: Antagonist activity at human A2BR expressed in CHO cells assessed as inhibition of NECA-stimulated cAMP production at 1 uM by alphascreen assay relative to control. It is filed as functional, cell-based. A digest of the protocol:
as §1

A short description of data set [17]: Half life in Sprague-Dawley rat plasma at 1 uM by LC-MS/MS analysis. It is filed as ADME, cell-free. A digest of the protocol: as §6
Data set [18] has as its system Mus musculus. The data set can be described thus: Antinociceptive activity in CD-1 albino mouse model of oxaliplatin-induced neuropathic pain assessed as increase in licking latency at 0.1 to 0.3 mg/kg, po treated on day 15 post oxaliplatin treatment and measured at 15 to 45 mins post dose by cold plate test. It is filed as functional, organism-based. In short, it runs like this: as §5

T5 sequence (P29274 whole entry): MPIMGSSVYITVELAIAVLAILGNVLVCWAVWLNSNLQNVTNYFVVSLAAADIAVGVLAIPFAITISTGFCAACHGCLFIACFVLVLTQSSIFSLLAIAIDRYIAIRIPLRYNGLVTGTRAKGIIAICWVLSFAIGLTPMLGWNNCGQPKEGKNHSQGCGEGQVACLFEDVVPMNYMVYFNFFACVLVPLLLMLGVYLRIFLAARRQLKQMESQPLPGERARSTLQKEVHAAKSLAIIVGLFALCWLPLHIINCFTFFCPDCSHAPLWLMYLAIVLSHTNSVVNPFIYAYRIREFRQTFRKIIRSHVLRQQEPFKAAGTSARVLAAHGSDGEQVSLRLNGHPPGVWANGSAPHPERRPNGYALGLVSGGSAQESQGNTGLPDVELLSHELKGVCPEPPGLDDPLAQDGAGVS

For the compound `N#Cc1c(N)nc(SCc2cccc(CO)c2)c(C#N)c1-c1ccco1`, the outcome in the data set with CHO, in the data set with Mus musculus [4] and in the data set with Mus musculus [8] was inactive. In addition, the IC50 stood at 152 nM at Adenosine receptor A2b [1] and 22 nM on Adenosine receptor A2a [10]. In addition, the figures for the EC50 on Adenosine receptor A1 [2] and at Adenosine receptor A2b [7] were 4.97 nM and over 1000 nM, respectively. Moreover, the inhibition in [3] came to 25%. The Ki came out at 0.98 nM on Adenosine receptor A1 [5] and 31 nM on Adenosine receptor A2a [12]. The Efficacy in [6] amounted to 4%. In addition, in the data set with Mus musculus [9], the result was Active. In addition, the Emax in data set [11] was determined as 98%.

With `N#Cc1c(N)nc(SCc2cccc(C(N)=O)c2)c(C#N)c1-c1ccco1`, the result in the data set on Mus musculus [13] and with CHO was inactive. In addition, the IC50 on Adenosine receptor A2b [1] was 13 nM; on Adenosine receptor A2a [10] it was 58 nM. Besides, the EC50 on Adenosine receptor A1 [2] was 2.84 nM; at Adenosine receptor A2b [7], over 1000 nM. Besides, the values for the Ki at Adenosine receptor A1 [5], on Adenosine receptor A3 and at Adenosine receptor A2a [12] were 1.32 nM, 326 nM and 67 nM, respectively. Besides, in data set [6], the Efficacy worked out at 6%. In addition, in the data set on Mus musculus [14], the outcome was Active. Besides, the Emax in data set [11] stood at 31%.

In the case of `COC(=O)c1cccc(CSc2nc(N)c(C#N)c(-c3ccco3)c2C#N)c1`, the result in the data set with CHO, in the data set on Mus musculus [4] and in the data set with Mus musculus [8] was inactive. Besides, the half-life at 1 µM in [15] and in [17] was at least 4 h each time. Further, the EC50 on Adenosine receptor A1 [2] is 1.43 nM; at Adenosine receptor A2b [7] it was over 1000 nM. The inhibition in [3] was determined as 26%; in [16], 25%. For the same compound, the figures for the Ki on Adenosine receptor A1 [5] and on Adenosine receptor A2a [12] were 7.22 nM and 68 nM, respectively. Further, the Efficacy in data set [6] is 7%. For the same compound, the outcome with Mus musculus [18] was Active. Also, the 50% inhibitory concentration (IC50) at Adenosine receptor A2a [10] is 313 nM. For the same compound, in [11], the Emax is 35%.

For the origin of these results see ChEMBL document CHEMBL4406810, “Modifications on the Amino-3,5-dicyanopyridine Core To Obtain Multifaceted Adenosine Receptor Ligands with Antineuropathic Activity” (J Med Chem, 2019).
